Data as given in ChEMBL document CHEMBL3352049, “Taxanes with high potency inducing tubulin assembly overcome tumoural cell resistances” (Bioorg Med Chem, 2014).
Activity calls are given as the source filed them. The rule behind the calls is not given here.

Tests used:
1A9 [1] = assay: Cytotoxicity against human 1A9 cells by MTT assay; type: functional, cell-based
Procedure, shortened: (§1)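 MTT assay run as a modified version of an earlier method. IC50 in nM is the mean ± SEM of three independent assays. Relative resistance is the IC50 in the resistant line (1A9 tubulin mutants, or βIII-transfected HeLa) divided by the IC50 in the parental line (1A9 or HeLa).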

1A9 [2] = assay: Resistance ratio of IC50 for human 1A9PTX10 cells to IC50 for human 1A9 cells; type: functional
Procedure, shortened: (§2)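 Relative resistance is the IC50 in the 1A9 tubulin-mutant line divided by the IC50 in parental 1A9 ovarian carcinoma cells. Each IC50 (nM) is the mean ± SEM of three independent assays.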

microtubule (Bos taurus) [3] = assay: Binding affinity to microtubule (Bos taurus) after 30 mins at 26 degC by flutax-2 displacement method
microtubule (Bos taurus) [4] = assay: Binding affinity to microtubule (Bos taurus) after 30 mins at 32 degC by flutax-2 displacement method
microtubule (Bos taurus) [5] = assay: Binding affinity to microtubule (Bos taurus) after 30 mins at 40 degC by flutax-2 displacement method
1A9 [6] = assay: Resistance ratio of IC50 for human 1A9/A8 cells to IC50 for human 1A9 cells; type: functional
microtubule (Bos taurus) [7] = assay: Binding affinity to microtubule (Bos taurus) after 30 mins at 37 degC by flutax-2 displacement method
[8] = Cytotoxicity against human 1A9/A8 cells by MTT assay; type: functional, cell-based; procedure, shortened: as §1
Tubulin (Bos taurus) = Tubulin (Bos taurus) (UniProt Q6B856+Q862L2+Q862F3); assay: Induction of calf brain tubulin polymerization assessed as tubulin concentration required to form microtubules by electron microscopy
Procedure, shortened: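 Critical tubulin concentration found by centrifugation and quantification of the polymer formed. Polymers adsorbed onto formvar/carbon-coated copper grids, stained with 1% uranyl acetate, and viewed by electron microscopy at 100 kV.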

microtubule (Bos taurus) [9] = assay: Binding affinity to microtubule (Bos taurus) after 30 mins at 42 degC by flutax-2 displacement method
[10] = Cell cycle arrest at G2/M phase in human A2780AD cells at 60 nM after 20 hrs by flow cytometry; type: functional, cell-based; settings: A2780 ADR
A2780 [11] = assay: Cell cycle arrest at G2/M phase in human A2780 cells at 60 nM after 20 hrs by flow cytometry; type: functional, cell-based
microtubule (Bos taurus) [12] = assay: Binding affinity to microtubule (Bos taurus) after 30 mins at 35 degC by flutax-2 displacement method
microtubule (Bos taurus) [13] = assay: Binding affinity to microtubule (Bos taurus) by TR-NOESY spectroscopy
[14] = Cytotoxicity against human 1A9PTX22 cells by MTT assay; type: functional, cell-based; settings: 1A9/ptx-22; procedure, shortened: as §1
[15] = Cell cycle arrest at G2/M phase in human A2780AD cells at 30 nM after 20 hrs by flow cytometry; type: functional, cell-based; settings: A2780 ADR
microtubule (Bos taurus) [16] = assay: Binding affinity to microtubule (Bos taurus) by STD NMR spectroscopy
[17] = Cytotoxicity against human A2780AD cells by MTT assay; type: functional, cell-based; settings: A2780 ADR
HeLa [18] = assay: Resistance ratio of IC50 for human HeLa cells transfected with wild-type tubulin beta3 to IC50 for human HeLa cells; type: functional
Procedure, shortened: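 Relative resistance is the IC50 in HeLa cells transfected with wild-type βIII-tubulin divided by the IC50 in parental HeLa cells. Each IC50 (nM) is the mean ± SEM of three independent assays.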

[19] = Resistance ratio of IC50 for human A2780AD cells to IC50 for human A2780 cells; type: functional, A2780 ADR
HeLa [20] = assay: Cytotoxicity against human HeLa cells transfected with wild-type tubulin beta3 by MTT assay; type: functional, cell-based; procedure, shortened: as §1
microtubule (Bos taurus) [21] = assay: Binding affinity to microtubule (Bos taurus) after 30 mins at 30 degC by flutax-2 displacement method
HeLa [22] = assay: Cytotoxicity against human HeLa cells by MTT assay; type: functional, cell-based; procedure, shortened: as §1
[23] = Cytotoxicity against human 1A9PTX10 cells by MTT assay; type: functional, cell-based; settings: 1A9/ptx-10; procedure, shortened: as §1
[24] = Cytotoxicity against human MCF7/R cells by MTT assay; type: functional, cell-based; settings: MCF7R
A549 [25] = assay: Cell cycle arrest at G2/M phase in human A549 cells at 30 nM after 20 hrs by flow cytometry; type: functional, cell-based
A2780 [26] = assay: Cell cycle arrest at G2/M phase in human A2780 cells at 30 nM after 20 hrs by flow cytometry; type: functional, cell-based
A2780 [27] = assay: Cytotoxicity against human A2780 cells by MTT assay; type: functional, cell-based
1A9 [28] = assay: Resistance ratio of IC50 for human 1A9PTX22 cells to IC50 for human 1A9 cells; type: functional; procedure, shortened: as §2
A549 [29] = assay: Effect on microtubule cytoskeleton in human A549 cells assessed as induction of micronuleated cells with short microtubules in cytoplasm at 60 to 120 nM after 24 hrs by immunofluorescence assay; type: cell-based
Procedure, shortened: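 A549 cells were grown overnight on coverslips, then given DMSO vehicle or ligand (60 or 120 nM) for 24 h. Cells were permeabilized with Triton X-100 and fixed in 3.7% formaldehyde. Microtubules were stained with DM1A α-tubulin antibody and DNA with Hoechst 33342. Preparations were viewed by epifluorescence microscopy.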

microtubule (Bos taurus) [30] = assay: Binding affinity to microtubule (Bos taurus) after 30 mins at 27 degC by flutax-2 displacement method
A549 [31] = assay: Cell cycle arrest at G2/M phase in human A549 cells at 60 nM after 20 hrs by flow cytometry; type: functional, cell-based
A549 [32] = assay: Effect on microtubule cytoskeleton in human A549 cells assessed as induction of MS bundles of microtubules near membrane and nucleus at 50 to 500 nM after 24 hrs by immunofluorescence assay; type: cell-based
Procedure, shortened: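 A549 cells grown overnight on 12 mm round coverslips, then exposed 24 h to DMSO vehicle or ligand at serial concentrations. Permeabilized with Triton X100, fixed in 3.7% formaldehyde. Microtubules stained with DM1A anti-α-tubulin monoclonal, DNA with Hoechst 33342. Viewed by epifluorescence microscopy and imaged with a cooled CCD camera.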

microtubule (Bos taurus) [33] = assay: Binding affinity to paclitaxel site of microtubule (Bos taurus) after 30 mins at 30 degC by epothilone B displacement method
microtubule (Bos taurus) [34] = assay: Binding affinity to paclitaxel site of microtubule (Bos taurus) after 30 mins at 35 degC by epothilone B displacement method
microtubule (Bos taurus) [35] = assay: Binding affinity to paclitaxel site of microtubule (Bos taurus) after 30 mins at 26 degC by epothilone B displacement method
microtubule (Bos taurus) [36] = assay: Binding affinity to paclitaxel site of microtubule (Bos taurus) after 30 mins at 40 degC by epothilone B displacement method

SMILES | IC50 (1A9 [1]) | IC50 [8] | Activity (Tubulin (Bos taurus)) | Activity [10] | Activity (A2780 [11]) | IC50 [14] | Activity [15] | IC50 [17] | IC50 (HeLa [20]) | IC50 (HeLa [22]) | IC50 [23] | IC50 [24] | Activity (A549 [25]) | Activity (A2780 [26]) | IC50 (A2780 [27]) | Activity (A549 [29]) | Activity (A549 [31]) | further results
CC(=O)O[C@@]12CO[C@@H]1C[C@H](O)[C@@]1(C)C(=O)[C@H](OC(=O)N(C)C)C3=C(C)[C@@H](OC(=O)[C@H](O)[C@H](C=C(F)F)NC(=O)OC(C)(C)C)C[C@@](O)([C@@H](OC(=O)c4ccccc4)[C@H]21)C3(C)C | 3.2 nM | 4 nM | 0.3 µM | Active | Active | 7 nM | Active | 15.1 nM | 3.5 nM | 2.5 nM | 5.25 nM | 4.3 nM | Active | Active | 3.5 nM | Active | Active | Ratio IC50 (1A9 [2]): 1.6; Kb (microtubule (Bos taurus) [3]): 15 ×10⁷ /M; Kb (microtubule (Bos taurus) [4]): 13 ×10⁷ /M; Kb (microtubule (Bos taurus) [5]): 10 ×10⁷ /M; Ratio IC50 (1A9 [6]): 1.2; Kb (microtubule (Bos taurus) [7]): 10 ×10⁷ /M; Kb (microtubule (Bos taurus) [9]): 8 ×10⁷ /M; Kb (microtubule (Bos taurus) [12]): 10 ×10⁷ /M; Activity (microtubule (Bos taurus) [13]): Active; Activity (microtubule (Bos taurus) [16]): Active; Ratio IC50 (HeLa [18]): 1.4; Ratio IC50 [19]: 4.3; Kb (microtubule (Bos taurus) [21]): 13 ×10⁷ /M; Ratio IC50 (1A9 [28]): 2.2; Kb (microtubule (Bos taurus) [30]): 14 ×10⁷ /M
CC(=O)O[C@H]1C(=O)[C@@]2(C)[C@H]([C@H](OC(=O)c3ccccc3)[C@]3(O)C[C@H](OC(=O)[C@H](O)[C@@H](NC(=O)c4ccccc4)c4ccccc4)C(C)=C1C3(C)C)[C@]1(OC(C)=O)CO[C@@H]1C[C@@H]2O [PACLITAXEL] | 3.9 nM | 4.2 nM | 4.2 µM | – | – | 32.8 nM | – | 1240 nM | – | 0.7 nM | 81.4 nM | – | – | – | 0.4 nM | – | – | Activity (A549 [32]): Active
CCC(=O)O[C@H]1C(=O)[C@@]2(C)[C@H]([C@H](OC(=O)c3cccc(OC)c3)[C@]3(O)C[C@H](OC(=O)[C@H](O)[C@H](C=C(C)C)NC(=O)OC(C)(C)C)C(C)=C1C3(C)C)[C@]1(OC(C)=O)CO[C@@H]1C[C@@H]2O | 3.3 nM | 4 nM | 0.6 µM | Active | Active | 4.9 nM | Active | 10.5 nM | 4.8 nM | 5.7 nM | 2.9 nM | 0.33 nM | Active | Active | 3.4 nM | Active | Active | Kb (microtubule (Bos taurus) [33]): 545 ×10⁷ /M; Kb (microtubule (Bos taurus) [34]): 478 ×10⁷ /M; Kb (microtubule (Bos taurus) [35]): 731 ×10⁷ /M; Kb (microtubule (Bos taurus) [36]): 318 ×10⁷ /M
